Source: ChEMBL document CHEMBL1153389, “Identification of novel antibacterial peptides by chemoinformatics and machine learning” (2009)

What was measured:
Assay type in all cases: functional
Pseudomonas aeruginosa [1] = experiment: Antimicrobial activity against Pseudomonas aeruginosa H103 after overnight incubation by broth microdilution method
In short: (§1)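 Modified broth microdilution. Peptides are serially diluted in 0.01% acetic acid with 0.2% BSA at 10-fold the final concentration, then added to MH medium in polypropylene plates. Bacteria from an overnight culture are added to a final (2-7) × 10^5 CFU/mL. Plates are incubated overnight at 37 °C. MIC is the lowest concentration with no visible growth.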

Pseudomonas aeruginosa [2] = experiment: Antimicrobial activity against Pseudomonas aeruginosa H1001 expressing luciferase gene assessed as ratio antimicrobial IC50 for drug to Bac2A peptide by luminescence assay
In short: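 Peptides are made by SPOT synthesis on cellulose, cleaved, and the spots placed in plate wells. Overnight P. aeruginosa H1001 (fliC::luxCDABE) is diluted 1:500 in 100 mM Tris-HCl pH 7.3 with 20 mM glucose and added to the wells. After 30 min, serial dilutions (8 rows) are made. Luminescence is read at 4 h. IC50 is taken from a sigmoid fit and expressed relative to Bac2A run in the same series.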

Pseudomonas aeruginosa [3] = experiment: Antimicrobial activity against multidrug-resistant Pseudomonas aeruginosa Brazil 9 isolate after overnight incubation by broth microdilution method
In short: (§2)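 Modified broth microdilution in polypropylene 96-well plates with Mueller-Hinton (MH) medium. Bulk-synthesized peptides were serially diluted at 10-fold final strength in 0.01% acetic acid with 0.2% BSA, then added 1:10 to MH. Inoculum came from an overnight culture at a final (2-7) × 10^5 CFU/mL. Plates were incubated overnight at 37 °C. MIC was the lowest concentration with no visible growth.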

Pseudomonas aeruginosa [4] = experiment: Antimicrobial activity against multidrug-resistant Pseudomonas aeruginosa Brazil 198 isolate after overnight incubation by broth microdilution method; in short: as §2
Pseudomonas aeruginosa [5] = experiment: Antimicrobial activity against multidrug-resistant Pseudomonas aeruginosa Brazil 213 isolate after overnight incubation by broth microdilution method; in short: as §2
Pseudomonas aeruginosa [6] = experiment: Antimicrobial activity against Pseudomonas aeruginosa LES400 after overnight incubation by broth microdilution method; in short: as §2
Pseudomonas aeruginosa [7] = experiment: Antimicrobial activity against Pseudomonas aeruginosa H1030 after overnight incubation by broth microdilution method; in short: as §2
Pseudomonas aeruginosa [8] = experiment: Antimicrobial activity against Pseudomonas aeruginosa H1027 after overnight incubation by broth microdilution method; in short: as §1
[9] = test system: Stenotrophomonas maltophilia; experiment: Antimicrobial activity against Pseudomonas maltophilia ATCC 13637 after overnight incubation by broth microdilution method; in short: as §1
Enterobacter cloacae = experiment: Antimicrobial activity against class C chromosomal beta lactamase expressing Enterobacter cloacae 218R after overnight incubation by broth microdilution method; in short: as §1
Escherichia coli [10] = experiment: Antimicrobial activity against extended-spectrum beta-lactamase producing Escherichia coli 63103 after overnight incubation by broth microdilution method; in short: as §1
Escherichia coli [11] = experiment: Antimicrobial activity against extended-spectrum beta-lactamase producing Escherichia coli 64771 after overnight incubation by broth microdilution method; in short: as §1
Klebsiella pneumoniae [12] = experiment: Antimicrobial activity against extended-spectrum beta-lactamase-resistant Klebsiella pneumoniae 61962 after overnight incubation by broth microdilution method; in short: as §2
Klebsiella pneumoniae [13] = experiment: Antimicrobial activity against extended-spectrum beta-lactamase-resistant Klebsiella pneumoniae 63575 after overnight incubation by broth microdilution method; in short: as §2
Staphylococcus aureus [14] = experiment: Antimicrobial activity against Staphylococcus aureus ATCC 25923 after overnight incubation by broth microdilution method; in short: as §2
Staphylococcus aureus [15] = experiment: Antimicrobial activity against methicillin-resistant Staphylococcus aureus C623 after overnight incubation by broth microdilution method; in short: as §2
Enterococcus faecalis [16] = experiment: Antimicrobial activity against Enterococcus faecalis ATCC 29212 after overnight incubation by broth microdilution method; in short: as §1
Enterococcus faecalis [17] = experiment: Antimicrobial activity against vancomycin-resistant Enterococcus faecalis w6190(VanA) isolate after overnight incubation by broth microdilution method; in short: as §2
Enterococcus faecalis [18] = experiment: Antimicrobial activity against vancomycin-resistant Enterococcus faecalis f43559 (VanB) isolate after overnight incubation by broth microdilution method; in short: as §2
Enterococcus faecium [19] = experiment: Antimicrobial activity against vancomycin-resistant Enterococcus faecium mic80(VanA) isolate after overnight incubation by broth microdilution method; in short: as §2
Enterococcus faecium [20] = experiment: Antimicrobial activity against vancomycin-resistant Enterococcus faecium t62764(VanB) isolate after overnight incubation by broth microdilution method; in short: as §2

Row | Substance | MIC (Pseudomonas aeruginosa [1]) | Ratio IC50 (Pseudomonas aeruginosa [2]) | MIC (Pseudomonas aeruginosa [3]) | MIC (Pseudomonas aeruginosa [4]) | MIC (Pseudomonas aeruginosa [5]) | MIC (Pseudomonas aeruginosa [6]) | MIC (Pseudomonas aeruginosa [7]) | MIC (Pseudomonas aeruginosa [8]) | MIC [9] | MIC (Enterobacter cloacae) | MIC (Escherichia coli [10]) | MIC (Escherichia coli [11]) | MIC (Klebsiella pneumoniae [12]) | MIC (Klebsiella pneumoniae [13]) | MIC (Staphylococcus aureus [14]) | MIC (Staphylococcus aureus [15]) | MIC (Enterococcus faecalis [16]) | MIC (Enterococcus faecalis [17]) | MIC (Enterococcus faecalis [18]) | MIC (Enterococcus faecium [19]) | also measured
1 | H-WRWWKIWKR-OH | 5.9 µM | 0.14 | 24 µM | 24 µM | 47 µM | 12 µM | 47 µM | 1.5 µM | 0.8 µM | 12 µM | 5.9 µM | 5.9 µM | 94 µM | 24 µM | 3 µM | 3 µM | 24 µM | 94 µM | 94 µM | 5.9 µM | MIC (Enterococcus faecium [20]): 1.5 µM
2 | H-WKKWWKRRW-OH | 23 µM | 0.19 | 46 µM | 46 µM | 93 µM | 46 µM | 46 µM | 5.8 µM | 1.4 µM | 23 µM | 23 µM | 2.9 µM | 186 µM | 46 µM | 1.4 µM | 2.9 µM | 93 µM | > 186 µM | > 186 µM | 12 µM | MIC (Enterococcus faecium [20]): 5.8 µM
3 | H-RWRRWKWWL-OH | 2.9 µM | 0.08 | 12 µM | 12 µM | 23 µM | 5.8 µM | 12 µM | 0.3 µM | 0.7 µM | 5.8 µM | 5.7 µM | 2.9 µM | 46 µM | 11 µM | 2.9 µM | 2.9 µM | 23 µM | 92 µM | 92 µM | 5.7 µM | MIC (Enterococcus faecium [20]): 1.4 µM
4 | H-FRRWWKWFK-OH | 1.5 µM | 0.12 | 12 µM | 3 µM | 5.9 µM | 5.9 µM | 24 µM | 1.5 µM | 0.8 µM | 24 µM | 12 µM | 6.1 µM | 97 µM | 24 µM | 1.5 µM | 3 µM | 24 µM | 195 µM | 97 µM | 6.1 µM | MIC (Enterococcus faecium [20]): 6.1 µM
5 | H-RKWIWRWFL-OH | 6.1 µM | 0.15 | 12 µM | 3.1 µM | 6.1 µM | 6.1 µM | 3.1 µM | 1.5 µM | 1.5 µM | 3 µM | 1.5 µM | 1.5 µM | 3.1 µM | 3.1 µM | 3.1 µM | 3.1 µM | 6.1 µM | 24 µM | 24 µM | 3.1 µM | MIC (Enterococcus faecium [20]): 3.1 µM
6 | H-WKRWWKKWR-OH | 23 µM | 0.2 | 46 µM | 46 µM | 93 µM | 23 µM | 46 µM | 5.8 µM | 1.4 µM | 93 µM | 23 µM | 2.9 µM | 186 µM | 46 µM | 5.8 µM | 5.8 µM | 93 µM | > 186 µM | > 186 µM | 23 µM | MIC (Enterococcus faecium [20]): 5.8 µM
7 | H-LRWWWIKRI-OH | 13 µM | 0.33 | 50 µM | 25 µM | 50 µM | 25 µM | 25 µM | 6.3 µM | 3.2 µM | 50 µM | 25 µM | 13 µM | 201 µM | 50 µM | 6.3 µM | 6.3 µM | 13 µM | 50 µM | 25 µM | 6.3 µM | MIC (Enterococcus faecium [20]): 1.5 µM
8 | H-KIWWWWRKR-OH | 5.9 µM | 0.13 | 47 µM | 24 µM | 47 µM | 47 µM | 12 µM | 5.9 µM | 3 µM | 94 µM | 12 µM | 5.9 µM | 189 µM | 47 µM | 5.9 µM | 5.9 µM | 24 µM | 94 µM | 94 µM | 5.9 µM | MIC (Enterococcus faecium [20]): 1.5 µM
